Results published in paper PMC8035306 (Journal of medicinal chemistry, 2021).

Columns and labels:
[1] = test system: other 32 methyltransferases (PRMTs, PKMTs, DNMTs, RNA methyltransferase); experiment: Methyltransferase selectivity panel: other 32 methyltransferases; type: biochemical; settings: at 1 and 10 μM
Procedure, shortened: (§1)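 Panel of 33 methyltransferases (8 PRMTs, 21 PKMTs, 3 DNMTs, 1 RNA methyltransferase) run by an earlier published protocol. Test compound at 1 μM and 10 μM; n = 3.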

PRMT6 [2] = target: T1, PRMT6 (Homo sapiens, UniProt Q96LA8); experiment: Methyltransferase selectivity panel: PRMT6; type: biochemical; settings: at 1 and 10 μM
Procedure, shortened: as §1

PNT2 = experiment: Cell viability assay; type: cell-based; settings: PNT2, up to 10 μM, 3 days treatment
Procedure, shortened: (§2)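 Cells seeded at 1 × 10^4 per well and left 24 h, then exposed for 3 days to serially diluted test compound starting at 10 μM. CCK-8 (WST-8) reagent added, followed by 4 h at 37 °C; absorbance read at 450 nm. Results given as average ± SD of three replicate experiments.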

MCF-7 = experiment: Cell viability assay; type: cell-based; settings: MCF-7, up to 10 μM, 3 days treatment
Procedure, shortened: as §2

HEK293T cells = experiment: Toxicity to HEK293T cells seen in the cellular PRMT6 assay; type: cell-based; settings: 20 h
PRMT6 [3] = target: T1, PRMT6; experiment: Mass spectrometry analysis for assessing covalent binding; settings: PRMT6 incubated with compound for 2 h
Procedure, shortened: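 Purified PRMT6 incubated with a 20-fold molar excess of test compound at room temperature, then acidified with 0.1% trifluoroacetic acid (aq.). Sample separated by HPLC on a 5–95% acetonitrile/water gradient and analysed by electrospray-ionisation time-of-flight mass spectrometry for mass shifts indicating covalent adducts.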

HEK293T = experiment: Cell viability assay; type: cell-based; settings: up to 10 μM, 3 days treatment
Procedure, shortened: as §2

PRMT6 [4] = target: T1, PRMT6; experiment: PRMT6 radiometric biochemical assay, 2 h preincubation
[5] = target: Flag-tagged PRMT6 in HEK293T cells (Homo sapiens, UniProt Q96LA8); experiment: Cellular PRMT6 assay; type: cell-based; settings: 20 h, up to 10 μM
Flag-tagged PRMT6 in HEK293T cells, sequence (Q96LA8 whole entry): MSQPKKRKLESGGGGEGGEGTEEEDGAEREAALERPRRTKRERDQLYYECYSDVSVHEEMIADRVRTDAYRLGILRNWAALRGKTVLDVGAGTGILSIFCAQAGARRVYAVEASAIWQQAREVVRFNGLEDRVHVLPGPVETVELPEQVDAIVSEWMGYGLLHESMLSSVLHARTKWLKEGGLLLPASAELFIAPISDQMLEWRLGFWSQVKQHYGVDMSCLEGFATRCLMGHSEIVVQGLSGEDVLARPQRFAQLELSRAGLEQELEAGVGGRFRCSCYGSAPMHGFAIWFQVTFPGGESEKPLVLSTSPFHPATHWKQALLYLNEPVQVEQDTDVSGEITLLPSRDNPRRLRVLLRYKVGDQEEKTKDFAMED

T1 sequence (Q96LA8 whole entry): as above

Row | inhibition of other 32 methyltransferases [1] | inhibition of PRMT6 in methyltransferase panel (PRMT6 [2]) | covalent modification of PRMT6 (PRMT6 [3]) | decrease in the IC50 value after compound preincubation with PRMT6 (PRMT6 [4]; 2 h preincubation versus no incubation) | pattern of inhibition with respect to SAM cofactor and peptide substrate (PRMT6 [4]; 2 h preincubation, IC50 at various SAM or peptide concentrations) | reduction of cellular levels of H3R2me2a [5] | reduction of cellular levels of H4R3me2a [5] | activity against PRMT6 (in words) (PRMT6 [4]) | Compound | toxicity (cell viability) (PNT2) | toxicity (cell viability) (MCF-7) | toxicity to HEK293T cells (HEK293T cells; up to 10 μM) | toxicity (cell viability) (HEK293T) | toxicity to HEK293T cells (HEK293T cells; at 30 μM)
1 | did not significantly inhibit | potently inhibited | No covalent modification | more than 100 fold | noncompetitive | – | – | – | Cc1cc(C)cc([C@@H]2c3cc(C)ccc3NC(=O)CN2C(=O)c2ccc(Br)s2)c1 [(R)-2, 4-(5-bromothiophene-2-carbonyl)-5-(3,5-dimethylphenyl)-7-methyl-1,3,4,5-tetrahydro-2H-benzo[e][1,4]diazepin-2-one] | Neither (R)-2 nor (S)-2 showed any significant toxicity | Neither (R)-2 nor (S)-2 showed any significant toxicity | did not show significant toxicity | Neither (R)-2 nor (S)-2 showed any significant toxicity | –
2 | did not significantly inhibit | did not significantly inhibit | – | – | – | did not significantly reduce | did not significantly reduce | inactive | Cc1cc(C)cc([C@H]2c3cc(C)ccc3NC(=O)CN2C(=O)c2ccc(Br)s2)c1 [(S)-2, 4-(5-bromothiophene-2-carbonyl)-5-(3,5-dimethylphenyl)-7-methyl-1,3,4,5-tetrahydro-2H-benzo[e][1,4]diazepin-2-one] | Neither (R)-2 nor (S)-2 showed any significant toxicity | Neither (R)-2 nor (S)-2 showed any significant toxicity | – | Neither (R)-2 nor (S)-2 showed any significant toxicity | significant toxicity
